Drawing on ChEMBL document CHEMBL3399923, “Design and synthesis of new bioisosteres of spirooxindoles (MI-63/219) as anti-breast cancer agents” (Bioorg Med Chem, 2015), this text covers IC50 for 9 molecules.

Structures are written as SMILES.

The test system of one assay is MDA-MB-231. As to the kind of experiment: Cytotoxicity against human MDA-MB-231 cells after 48 hrs by MTT assay. In kind it is functional, cell-based. Conditions: MDA-MB-231, 48 h. A digest of the protocol:
(§1)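 MTT viability screen for cytotoxicity across the breast cancer and normal kidney epithelial lines; IC50 reported in µM.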
(In general: Formazan colour is commonly taken as a measure of viable cells.)

The next assay concerns MCF7. In words: Cytotoxicity against human MCF7 cells after 48 hrs by MTT assay. Type of assay: functional, cell-based. Conditions: MCF7, 48 h. A digest of the protocol:
as §1

Another assay has as its system HEK293. In words: Cytotoxicity against human HEK293 cells after 48 hrs by MTT assay. In kind it is cell-based. Particulars: HEK293, 48 h. In short, it runs like this:
as §1

For a further assay, the system named is Vero. As to the kind of experiment: Cytotoxicity against African green monkey Vero cells after 48 hrs by MTT assay. In kind it is cell-based. Particulars: Chlorocebus sabaeus. In short, it runs like this:
as §1

On to `O=C(c1ccc(OCCN2CCCCC2)cc1)C1[C@H](c2ccccc2)[C@@H](c2ccccc2)NC12C(=O)Nc1ccc([N+](=O)[O-])cc12` (stereo partly specified), for which the IC50 in the assay on MDA-MB-231 was determined as 13.5 µM; in the assay with MCF7, 15.2 µM; with HEK293, 18.8 µM; with Vero it was 22.4 µM.

On to `O=C(c1ccc(OCCN2CCOCC2)cc1)C1[C@H](c2ccccc2)[C@@H](c2ccccc2)NC12C(=O)Nc1ccccc12` (stereo partly specified), for which the IC50 in the assay on MDA-MB-231, in the assay on MCF7, in the assay on HEK293 and with Vero was > 50 µM throughout.

`O=C(c1ccc([N+](=O)[O-])cc1)C1[C@H](c2ccccc2)[C@@H](c2ccccc2)NC12C(=O)Nc1ccccc12` (stereo partly specified): the IC50 was 29.5 µM in the assay with MDA-MB-231, 15.5 µM with MCF7, 21.4 µM with HEK293 and > 50 µM in the assay with Vero.

Regarding `O=C(c1ccc(OCCN2CCOCC2)cc1)C1[C@H](c2ccccc2)[C@@H](c2ccccc2)NC12C(=O)Nc1ccc([N+](=O)[O-])cc12` (stereo partly specified), the IC50 in the assay on MDA-MB-231 was > 50 µM; in the assay on MCF7, 24.7 µM; in the assay with HEK293, 45.4 µM; in the assay on Vero it was > 50 µM.

Regarding `COc1ccc(C2=N[C@@H](c3ccc(Cl)cc3)[C@@H](c3ccc(Cl)cc3)N2C(=O)N2CCNC(=O)C2)c(OC(C)C)c1` [NUTLIN-3], the IC50 with MDA-MB-231 is 23.5 µM; in the assay with MCF7 it was 11.6 µM; in the assay on HEK293 it was > 50 µM; in the assay on Vero it was > 50 µM.

For `CC(CN(C)C)Oc1ccc(C(=O)C2[C@H](c3ccccc3)[C@@H](c3ccccc3)NC23C(=O)Nc2ccccc23)cc1` (stereo partly specified), the IC50 with MDA-MB-231 was > 50 µM; with MCF7, 20.5 µM; in the assay with HEK293 it was > 50 µM; in the assay on Vero, > 50 µM.

On to `O=C(c1ccc(OCCN2CCOCC2)cc1)C1[C@H](c2ccccc2)[C@@H](c2ccccc2)NC12C(=O)Nc1ccc(Cl)cc12` (stereo partly specified), for which the IC50 with MDA-MB-231 was found to be 19.2 µM; in the assay with MCF7, 18 µM; in the assay on HEK293, 25.4 µM; in the assay on Vero it was 30.8 µM.

As for `COc1ccc([C@H]2C(C(=O)c3ccccc3)C3(N[C@@H]2c2ccccc2)C(=O)Nc2ccccc23)cc1` (stereo partly specified), the IC50 was 30.5 µM in the assay with MDA-MB-231, 20.6 µM in the assay on MCF7, > 50 µM with HEK293 and 43.5 µM in the assay on Vero.

For `CCN(CC)CCOc1ccc(C(=O)C2[C@H](c3ccccc3)[C@@H](c3ccccc3)NC23C(=O)Nc2ccccc23)cc1` (stereo partly specified), the IC50 with MDA-MB-231 worked out at 14.5 µM; in the assay on MCF7 it was 13.4 µM; in the assay on HEK293 it was 23.2 µM; in the assay on Vero, 20.6 µM.

A word on the IC50: it is the concentration that gives 50% inhibition.
